# This is a sample that favours compounds with a hit; in the whole collection about 2.6% have one here.
# Yeast lifespan up – compounds extending yeast replicative lifespan, primary screen, S. cerevisiae, OD615. 130,000 compounds, 0.68% hits. inhibition of the nicotinamide effect, % at 10 µM. AID 775, 2007. S. cerevisiae growth with nicotinamide; deaD strain in restrictive glucose medium;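 active = inhibition above a set limit, placed 3 SD over the median of all compounds, cut at about 26% in these data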;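 note: 0% = nicotinamide-treated wells and 100% = cells grown without nicotinamide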
#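 System: DeaD-strain S. cerevisiae / Buffer or medium: CSMM-D, restrictive glucose (dextrose) synthetic minimal medium / Probe or stimulus: nicotinamide, 1.5 mM, co-present with compound / Compound: one concentration, 10 µM, DMSO 0.25% / Incubation: 48 h compound exposure at 30 °C, humidified / Technique: optical density (absorbance) at 615 nm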
# BB579 growth dn – growth inhibitors of yeast BB579 in restrictive medium, primary screen, yeast lifespan-shortening project, S. cerevisiae | OD615, 48 h | 140,000 compounds, 0.51% hits | inhibition, % at 10 µM;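 active = inhibition above a set limit, 3 SD over the mean compound inhibition, cut at about 44% in these data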
#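 Assay system: S. cerevisiae DeaD strain BB579 yeast. Medium: CSMM-D restrictive synthetic medium containing dextrose (glucose). Times: 4 h cell preincubation, 48 h compound exposure, 30 °C humidified. Signal: OD615 turbidity measurement. Benchmarks: positive control amphotericin B 10 µg/mL.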
# RAM network inh – inhibitors of the yeast RAM network, primary screen, dse1pr::URA3 reporter, 5-FOA selection; S. cerevisiae dse1pr::URA3 reporter, 5-FOA growth OD615, 2 d; analog-sensitive cbk1-as2 kinase mutant strain; inhibition, % at 50 µM; 190,000 compounds, 1.8% hits; AID 868, 2007;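 active = inhibition above a set limit, 3 SD over mean compound inhibition, cut at about 8.4% in these data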;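 note: 0% = DMSO-only wells with no growth and 100% = 10 µM 1-NA-PP1 full growth; inhibition rescues growth on 5-FOA so higher OD means more RAM inhibition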
# Numbers without * were called inactive; x = no result given.
SMILES,Yeast lifespan up,BB579 growth dn,RAM network inh
CCc1cccc(C)c1NC(=O)CCCSc1nc2ccccc2s1,8,-19,8
Cc1ccc(Oc2cc(NC(=O)CCCn3nc([N+](=O)[O-])cc3C)cc([N+](=O)[O-])c2)cc1,0,-41,9.5*
CCN(CC)c1nc2ccccc2nc1C(C#N)C(=O)NCCCOC (stereo unspecified),-11,-5,1
Cc1nc(Nc2ccc(Cl)cc2Cl)sc1C(=O)Nc1ccccc1,-5,-30,0
CCNC(=S)N/N=C/c1sccc1C,x,x,0
Cc1nnsc1S(=O)(=O)Cc1ccccc1C(F)(F)F,x,x,0
CCOC(=O)C(C(C)C)C(N)Cc1ccc(F)cc1 (stereo unspecified),x,x,0
Cn1c(Sc2ccc(Br)cc2)c(C=O)c2ccccc21,-7,-31,10*
COc1ccccc1CNC(=O)C(NS(=O)(=O)c1ccc2c(c1)OCCO2)C(C)C (stereo unspecified),4,-13,4
COc1ccc2c(c1OC)C(=O)OC2Nn1cncn1 (stereo unspecified),51*,-56,1
O=C(N/N=C1\CC2CC=CC12)c1ccc(COc2ccccc2)cc1 (stereo unspecified),-4,54*,0
CC(=O)c1cccc(N(C(=O)Cn2nnc3ccccc32)C(C(=O)NCC2CCCO2)c2ccc(N3CCOCC3)cc2)c1 (stereo unspecified),x,x,11*
Cc1cc(C)cc(-n2c(SCC(=O)NCc3ccco3)nc3ccccc3c2=O)c1,56*,-41,3
Fc1ccc(-c2nnsc2Sc2ccccn2)cc1,x,x,4
COc1ccc(Nc2oc(COc3ccc(Cl)cc3)nc2C#N)cc1,34,-49,3
CC(=O)Nc1ccc(C(=O)OCC(=O)NCc2ccccc2)cc1,x,x,2
COc1ccc(Nc2sc(C(=O)Nc3cccc(Cl)c3)c(N)c2C(=O)Nc2ccccc2OC)cc1,1,-23,9.7*
O=C(CSc1ncnc2c1oc1ccccc12)OCc1ccccc1,-8,-71,8.8*
CCCN1C(=O)/C(=C/c2ccc(C)o2)SC1=Nc1ccc(OC)cc1,-5,-29,5
CCn1c(/N=C/c2ccccc2NS(=O)(=O)c2ccc(C)cc2)nc2ccccc21,50*,-5,0
O=C(O)c1cc(-c2cccc(Cl)c2)nc2nc(N3CCCCC3)sc12,1,8,1
O=C(c1ccc2c(Cl)c3c(nc2c1)CCCC3)N1CCN(c2ccc(F)cc2)CC1,12,-31,2
CC(=O)NS(=O)(=O)c1cccnc1Nc1ccc(Cl)cc1,-5,-67,0
Cc1noc(C)c1COC(=O)CCOc1ccccc1,-10,-29,-1
CC(=O)c1ccc(O)c(CSC2=NCCS2)c1,x,x,0
SMILES,Yeast lifespan up,BB579 growth dn,RAM network inh
CC(=O)C1=C(O)C(=O)N(Cc2cccnc2)C1c1ccccc1Cl (stereo unspecified),18,-12,1
C/C(=N\NC(=O)c1ccccc1O)c1c(O)cc(C)oc1=O,62,-22,-1
Cn1c(SCC(=O)N/N=C/C=C/c2ccco2)nc2ccccc21,-2,-62,1
COC(=O)CCN(C(=O)c1cccc([N+](=O)[O-])c1)c1ccccn1,x,x,1
COc1ccc(-c2cc(C(=O)N3CCc4ccccc4C3)no2)cc1,x,x,1
CC(C)c1ccc(NC(=O)c2sccc2-n2cccc2)cc1,x,x,8.6*
O=C1CCN2C=Nc3cccc4ccc1c2c34,-12,57*,1
O=[N+]([O-])c1cc(S(=O)(=O)N2CCCCCC2)ccc1F,66*,-7,2
N=C1C(c2nc3ccccc3s2)=C(O)CN1NC(=O)c1ccccc1[N+](=O)[O-],x,x,8
COc1cccc(CC2(CO)CCCN(Cc3sc(N4CCCC4)nc3Cl)C2)c1 (stereo unspecified),x,x,2
CCOC(=O)/C(C#N)=C/c1cc2ccccc2nc1N1CCOCC1,1,-28,1
CCCCCCn1c(C)nc2c(c1=O)c1nc3ccccc3nc1n2/N=C/c1ccco1,-10,-31,3
Cc1ccc(S(=O)(=O)Nc2ccc(-c3csc(-c4ccccc4)n3)cc2)cc1,3,-33,4
CCCOc1ccc(C(C)=O)cc1CSc1nc(O)cc(=O)[nH]1,-5,-56,3
C/C(=N\NC(=O)c1cccnc1)c1c(O)cc(C)oc1=O,42*,-22,-1
CCOc1ccc(Br)cc1S(=O)(=O)NC(=O)c1ccccc1,x,x,0
N/C(=N\OC(=O)CSc1ccccc1)c1ccc([N+](=O)[O-])cc1,-7,1,1
CC(=O)c1nnn(-c2ccc([N+](=O)[O-])cc2C)c1C,x,x,1
Cc1oc2cc(O)ccc2c(=O)c1N1C(=O)c2ccccc2C1=O,-2,-37,0
Cc1ccc(/C=C2\C(=O)Nc3ccccc32)o1,-7,60*,1
CC(=O)c1cc(C#N)c(SCc2ccccc2C#N)nc1C,x,-11,4
CC1(C)Cc2nc3oc4c(=O)n(CC(=O)Nc5ccccc5)cnc4c3cc2CO1,5,-23,3
CC(=O)Nc1ccc(C(=O)OCc2ccccc2Br)cc1,x,x,8.8*
Cc1cc(N/N=C/c2ccc(Cl)cc2Cl)nc(NCc2ccccc2)n1,-14,99*,-1
Cc1cc(C)nc(SCCC(=O)Nc2ccccc2Cl)n1,x,x,0
SMILES,Yeast lifespan up,BB579 growth dn,RAM network inh
CCc1cc2c(SCC(=O)C(C#N)=C3N(C)c4ccccc4N3C)ncnc2s1,-22,-31,9.0*
N=c1c2cn[nH]c2nc(SCC(=O)c2ccc(Br)cc2)n1-c1ccc(Br)cc1,x,x,1
O=C(Nc1cccc(Cl)c1)c1ccc2c(c1)SC1=NS(=O)(=O)CCN12,x,x,1
CC(=O)Nc1cccc(NC(=O)CSc2ccc(C(F)(F)F)cc2[N+](=O)[O-])c1,-15,-20,1
COc1ccc(CNC(=O)Cn2nnc(-c3ccc(NC(=O)C4CCCCC4)cc3)n2)cc1,-1,-30,9.0*
Cc1cc(C)nc(SCc2cc(=O)c(OC(=O)c3ccc(Cl)c([N+](=O)[O-])c3)co2)n1,30*,-21,2
O=C(OCc1nnc(-c2ccccc2)o1)c1ccc(CO)cc1,x,x,0
Cc1cc(NC(=O)CSc2nnc(-c3c[nH]c4ccccc34)n2-c2ccc(F)cc2)no1,x,x,5
O=C(Cn1nnc(-c2ccccc2)n1)N/N=C/c1ccco1,x,x,3
CC(=NCCc1c(C)[nH]c2ccc(C)cc12)C1=C(O)CC(c2ccccc2)CC1=O (stereo unspecified),58*,-12,3
CN1CCN(C(=O)c2ccccc2Nc2ccc(SC(F)F)cc2)CC1,x,x,1
CCOc1ccc(C(C)=O)cc1COc1ccc(-n2cnnn2)cc1,-20,-27,8.7*
O=C(COC(=O)c1cccc2ccccc12)NCCCc1ccccc1,1,-23,11*
COC(=O)c1cc(=O)n(-c2ccccc2)c(=Nc2ccccc2)s1,33*,-32,-1
CCn1c(SCC(=O)NC2CCCCC2)nnc1-c1cc2cccc(OC)c2o1,3,-20,1
CCOC(=O)C(NC(=O)N(C)C)(Nc1sc(C)c(CC)c1C#N)C(F)(F)F (stereo unspecified),7,-24,2
CSc1ccccc1NC(=O)c1cc(-c2cccnc2)nc2ccc(Br)cc12,x,x,0
CCOC(=O)c1cc2occc2n1CCCN1C(=O)c2ccccc2C1=O,-12,-42,9.2*

# Screening results from PubChem.
